Calls of active or inactive are those of the source. The calls are words filed in the database; no cut-off is given here.

For assay [1], the system named is Brucella pseudogrignonensis. Description: Antibacterial activity against Ochrobactrum pseudogrignonense 4-4DEP at 30 ug/disk after 24 to 48 hrs by disk diffusion method. Format: functional. The conditions noted are these: for zone of inhibition at 30 µg/disc: read-out: DIZ. Summed up: (§1)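 Marine bacterial isolate from a heavily fouled surface, identified by 16S rRNA gene sequence. Agar disk diffusion: sterilised 5.2 mm paper disks loaded with 30 µg pure compound in CH2Cl2 and dried 3 h at room temperature. Plates were seeded with 100 µL of overnight culture (10^6 cfu/mL) and incubated 24 and 48 h at 26 °C. Read-out was inhibition zone diameter, run in triplicate.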
Background: A growth-free zone around the sample is the usual read-out of agar diffusion tests.

Assay [2] relates to Brucella pseudogrignonensis. Description: Antibacterial activity against Ochrobactrum pseudogrignonense 21-6PIN at 30 ug/disk after 24 to 48 hrs by disk diffusion method. The format is functional. The conditions noted are these: for zone of inhibition at 30 µg/disc: read-out: DIZ. Summed up: as §1
A further assay relates to Alteromonas sp. Briefly: Antibacterial activity against Alteromonas sp. 11-6DEP at 30 ug/disk after 24 to 48 hrs by disk diffusion method. The format is functional. As to conditions: for zone of inhibition at 30 µg/disc: read-out: DIZ. The essentials:
(§2)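 Disk diffusion on agar plates against marine bacterial isolates from a heavily fouled surface, identified by 16S rRNA sequencing. 5.2 mm sterilized paper disks loaded with 30 µg compound in CH2Cl2, dried 3 h at room temperature, then placed on plates spread with 100 µL overnight culture (10^6 cfu/mL). Inhibition zone diameter read after 24 and 48 h at 26 °C. Cu2O 600 µg/disk positive control, CH2Cl2 solvent control, triplicate.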

For a further assay, the system named is Oceanobacillus iheyensis. Briefly: Antibacterial activity against Oceanobacillus iheyensis 31-C at 30 ug/disk after 24 to 48 hrs by disk diffusion method. Format: functional. The conditions noted are these: for zone of inhibition at 30 µg/disc: read-out: DIZ. Summed up:
as §2

The test system of assay [3] is Bacillus sp. Description: Antibacterial activity against Bacillus sp. 10-6DEP at 30 ug/disk after 24 to 48 hrs by disk diffusion method. Format: functional. As to conditions: Bacillus sp. (in: firmicutes), read-out: DIZ. Summed up: as §2
In the next assay the test system is Kocuria sp. 10-4DEP. Briefly: Antibacterial activity against Kocuria sp. 10-4DEP at 30 ug/disk after 24 to 48 hrs by disk diffusion method. The format is functional. As to conditions: for zone of inhibition at 30 µg/disc: read-out: DIZ. The essentials: as §2
In assay [4] the test system is Brucella pseudogrignonensis. Description: Antibacterial activity against Ochrobactrum pseudogrignonense 21-6PIN after 24 to 48 hrs by disk diffusion method. Format: functional. Summed up: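 MIC by agar disk diffusion per NCCLS against the marine isolate 21-6PIN. Loadings per disk were 30, 16, 8, 4, 2, 1 and 0.5 µg, delivered in MeOH, with methanol alone as negative control. Run in triplicate.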

The test system of assay [5] is Bacillus sp. Briefly: Antibacterial activity against Bacillus sp. 10-6DEP after 24 to 48 hrs by disk diffusion method. Format: functional. The essentials: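 MIC by agar disk diffusion (NCCLS) against Bacillus sp. 10-6DEP. Disks loaded with 30, 16, 8, 4, 2, 1 and 0.5 µg delivered in MeOH. Methanol alone as negative control. Triplicate.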
Assay [6] relates to Brucella pseudogrignonensis. Description: Antibacterial activity against Ochrobactrum pseudogrignonense 4-4DEP after 24 to 48 hrs by disk diffusion method. The format is functional.
A further assay relates to Escherichia coli. Briefly: Antiquorum sensing activity against Escherichia coli pS401 assessed as inhibition of Pseudomonas putida IsoF derived acyl-homoserinelactone-induced bioluminescence upto 200 ug after overnight incubation. The essentials: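 Biosensor agar overlay. E. coli pS401 and P. putida IsoF grown in LB broth. 15 mL of each culture mixed into LB soft agar (0.8%) and poured over prewarmed LB agar plates. Paper disks received 10 or 20 µL of a 10 mg/mL compound solution. Plates incubated overnight at 37 °C and luminescence imaged. QS inhibition was scored where light was lost but growth around the disk was unaffected.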

Regarding `C=C(C)[C@H]1CC/C(C)=C/CC[C@@]2(C)O[C@@H]2CC/C(COC(C)=O)=C\[C@@H]1OC(C)=O`, the zone of inhibition at 30 µg/disc in assay [1] is 6 mm; in assay [2], no less than 10 mm; with Oceanobacillus iheyensis it was 6 mm; with Bacillus sp. [3], 8 mm. The “diameter of the inhibition zone (DIZ)” value in the assay on Alteromonas sp. and in the assay with Kocuria sp. 10-4DEP was “inactive” in each case. The MIC was 30 µg in [4], 30 µg with Bacillus sp. [5] and greater than 30 µg in assay [6].

`C=C1CC/C=C(\C)CC[C@H](C(=C)C)[C@@H](OC(C)=O)/C=C(/COC(C)=O)CC[C@H]1O`: the zone of inhibition at 30 µg/disc in assay [1] came to 6 mm; in assay [2] it was 6 mm; in the assay with Oceanobacillus iheyensis, 6 mm; with Bacillus sp. [3], 8 mm; with Kocuria sp. 10-4DEP, 6 mm. Moreover, the “diameter of the inhibition zone (DIZ)” value in the assay with Alteromonas sp. is “inactive”. Further, the MIC (in assay [4]; against Bacillus sp. [5]) was greater than 30 µg each time. Besides, the result with Escherichia coli was Active.

For `C=C(C)[C@H]1CC/C(C)=C/CC[C@@](C)(Cl)[C@H](O)CC/C(COC(C)=O)=C\[C@@H]1OC(C)=O`, the results for the zone of inhibition at 30 µg/disc (in assay [1]; in the assay on Oceanobacillus iheyensis; in the assay on Bacillus sp. [3]) were 6 mm, 6 mm and 8 mm, respectively. Besides, the “diameter of the inhibition zone (DIZ)” value (in [2]; in the assay with Alteromonas sp.; in the assay with Kocuria sp. 10-4DEP) was “inactive” each time. For the same molecule, the MIC (in [4]; in the assay on Bacillus sp. [5]) was greater than 30 µg each time.

With `C=C(C)[C@H]1CC/C(C)=C/C/C=C(\C)[C@H](O)CC/C(COC(C)=O)=C\[C@@H]1OC(C)=O`, the zone of inhibition at 30 µg/disc in [1] came to 6 mm; in assay [2], 8 mm; in the assay with Alteromonas sp., 6 mm; with Oceanobacillus iheyensis, 6 mm; with Bacillus sp. [3], 8 mm; with Kocuria sp. 10-4DEP, 6 mm. Moreover, the MIC is 30 µg in assay [4], 30 µg against Bacillus sp. [5] and greater than 30 µg in [6]. For the same molecule, the result with Escherichia coli was Active.

As for `C=C(C)[C@H]1CC/C(C)=C/C/C=C(/C)[C@@H](O)CC/C(COC(C)=O)=C\[C@@H]1OC(C)=O`, the zone of inhibition at 30 µg/disc (in assay [1]; in the assay with Bacillus sp. [3]) was 6 mm in each case. The “diameter of the inhibition zone (DIZ)” value (in assay [2]; in the assay on Alteromonas sp.; with Oceanobacillus iheyensis; in the assay on Kocuria sp. 10-4DEP) was “inactive” throughout. Further, the MIC (in [4]; in the assay with Bacillus sp. [5]) was greater than 30 µg in each case.

In the case of `C=C(C)[C@H]1CC/C(C)=C/CC[C@@]2(C)O[C@@H]2CC/C(COC(C)=O)=C\[C@@H]1O` [ASPERDIOL ACETATE], the “diameter of the inhibition zone (DIZ)” value (in assay [1]; with Alteromonas sp.; in the assay on Oceanobacillus iheyensis; in the assay with Kocuria sp. 10-4DEP) was “inactive” each time. For the same molecule, the zone of inhibition at 30 µg/disc is no less than 10 mm in [2] and 8 mm in the assay with Bacillus sp. [3]. Also, the results for the MIC (in assay [4]; in the assay with Bacillus sp. [5]; in assay [6]) were 30 µg, 30 µg and greater than 30 µg, respectively.

Take `C=C(C)[C@H]1CC/C(C)=C/CC[C@@]2(C)O[C@@H]2CC/C(CO)=C\[C@@H]1O` [ASPERDIOL]: the “diameter of the inhibition zone (DIZ)” value (in assay [1]; in the assay on Alteromonas sp.; with Oceanobacillus iheyensis; with Kocuria sp. 10-4DEP) was “inactive” each time. In addition, the zone of inhibition at 30 µg/disc in [2] was determined as 8 mm; with Bacillus sp. [3], 6 mm. Further, the figures for the MIC (in [4]; in the assay on Bacillus sp. [5]) were greater than 30 µg and 4 µg, respectively.

Consider `C=C(C)[C@@H]1C/C=C(/C=O)CC[C@H]2O[C@]2(C)CC/C=C(\C)CC1` [KNIGHTAL], for which the “diameter of the inhibition zone (DIZ)” value in assay [1] is “inactive”. Moreover, the zone of inhibition at 30 µg/disc in assay [2] turned out to be 6 mm; in the assay on Alteromonas sp., 6 mm; in the assay on Oceanobacillus iheyensis, 6 mm; in the assay with Bacillus sp. [3], 8 mm; in the assay with Kocuria sp. 10-4DEP it was 8 mm. Also, the MIC was 8 µg in assay [4], 16 µg against Bacillus sp. [5] and 8 µg in [6]. Besides, the result in the assay with Escherichia coli was Active.

For the molecule `C=C(C)[C@@H]1C/C=C(/COC(C)=O)CC[C@H]2O[C@]2(C)CC/C=C(\C)CC1` [KNIGHTOL ACETATE], the “diameter of the inhibition zone (DIZ)” value (in assay [1]; with Alteromonas sp.; in the assay with Kocuria sp. 10-4DEP) was “inactive” each time. In addition, the zone of inhibition at 30 µg/disc (in [2]; with Oceanobacillus iheyensis; in the assay on Bacillus sp. [3]) was 6 mm in each case. Also, the values for the MIC (in assay [4]; against Bacillus sp. [5]; in assay [6]) were 8 µg, 30 µg and 8 µg, respectively.

On to `C=C(C)[C@@H]1C/C=C(/CO)CC[C@H]2O[C@]2(C)CC/C=C(\C)CC1` [KNIGHTOL], for which the “diameter of the inhibition zone (DIZ)” value in assay [1] is “inactive”. Besides, the zone of inhibition at 30 µg/disc in assay [2] is 6 mm; with Alteromonas sp., 6 mm; in the assay with Oceanobacillus iheyensis it was 6 mm; in the assay with Bacillus sp. [3], no less than 10 mm; in the assay with Kocuria sp. 10-4DEP, no less than 10 mm. Also, the MIC stood at 8 µg in assay [4] and 2 µg with Bacillus sp. [5]. The result in the assay with Escherichia coli was Active.
